Assay results: article PMC4233149 (Clinical cancer research : an official journal of the …, 2014)
Marks after values point to notes of the source that are not given here.

Assay: Phase I safety and tolerability, weekly
Format: in vivo, human
Procedure, shortened: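 Oral weekly dose escalation followed a 3+3 design (planned 90, 135, 200, 300mg, intermediate doses allowed), then a modified toxicity-probability-interval confirmation stage. A DLT was any drug-related CTCAE v3.0 ≥G4 hematological, ≥G3 febrile neutropenia or ≥G3 non-hematological toxicity. Safety visits, glucose, C-peptide and HbA1c monitoring followed a fixed schedule; AEs were graded by CTCAE v3.0.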

[1] = 200mg QW, G3, cycle 1, dose-limiting toxicity

NC1(c2ccc(-c3nc4ccn5c(=O)[nH]nc5c4cc3-c3ccccc3)cc2)CCC1 [MK-2206]
Diarrhea, number of AEs (200mg QW, G3, cycle 1): 0 (0)
Dry skin, number of AEs (200mg QW, G3, cycle 1): 0 (0)
Dysgeusia, number of AEs (200mg QW, G3, cycle 1): 0 (0)
Fatigue, number of AEs (200mg QW, G3, cycle 1): 0 (0)
Nausea, number of AEs (200mg QW, G3, cycle 1): 0 (0)
Pruritus, number of AEs (200mg QW, G3, cycle 1): 0 (0)
Stomatitis, number of AEs (200mg QW, G3, cycle 1): 0 (0)
Vomiting, number of AEs (200mg QW, G3, cycle 1): 0 (0)
Dermatitis acneiform, number of AEs [1]: 1^c (1)
Rash (all rash terms collated), number of AEs [1]: 3^c (3)
Anorexia, number of AEs (250mg QW, G1, all cycles): 0 (0)
Dermatitis acneiform, number of AEs (250mg QW, G1, all cycles): 0 (0)
Diarrhea, number of AEs (250mg QW, G1, all cycles): 0 (0)
Dysgeusia, number of AEs (250mg QW, G1, all cycles): 0 (0)
Fatigue, number of AEs (250mg QW, G1, all cycles): 0 (0)
Nausea, number of AEs (250mg QW, G1, all cycles): 0 (0)
Pruritus, number of AEs (250mg QW, G1, all cycles): 0 (0)
Stomatitis, number of AEs (250mg QW, G1, all cycles): 2
Vomiting, number of AEs (250mg QW, G1, all cycles): 0 (0)
Anorexia, number of AEs (250mg QW, G1, cycle 1): 0 (0)
Dermatitis acneiform, number of AEs (250mg QW, G1, cycle 1): 0 (0)
Diarrhea, number of AEs (250mg QW, G1, cycle 1): 0 (0)
Dysgeusia, number of AEs (250mg QW, G1, cycle 1): 0 (0)
Fatigue, number of AEs (250mg QW, G1, cycle 1): 0 (0)
Nausea, number of AEs (250mg QW, G1, cycle 1): 0 (0)
Pruritus, number of AEs (250mg QW, G1, cycle 1): 0 (0)
Stomatitis, number of AEs (250mg QW, G1, cycle 1): 1
Vomiting, number of AEs (250mg QW, G1, cycle 1): 0 (0)
Anorexia, number of AEs (250mg QW, G2, all cycles): 0 (0)
Dermatitis acneiform, number of AEs (250mg QW, G2, all cycles): 0 (0)
Diarrhea, number of AEs (250mg QW, G2, all cycles): 0 (0)
Dry skin, number of AEs (250mg QW, G2, all cycles): 0 (0)
Dysgeusia, number of AEs (250mg QW, G2, all cycles): 0 (0)
Fatigue, number of AEs (250mg QW, G2, all cycles): 0 (0)
Nausea, number of AEs (250mg QW, G2, all cycles): 0 (0)
Pruritus, number of AEs (250mg QW, G2, all cycles): 0 (0)
Rash (all rash terms collated), number of AEs (250mg QW, G2, all cycles): 2
Stomatitis, number of AEs (250mg QW, G2, all cycles): 0 (0)
Vomiting, number of AEs (250mg QW, G2, all cycles): 0 (0)
Anorexia, number of AEs (250mg QW, G2, cycle 1): 0 (0)
Dermatitis acneiform, number of AEs (250mg QW, G2, cycle 1): 0 (0)
Diarrhea, number of AEs (250mg QW, G2, cycle 1): 0 (0)
Dry skin, number of AEs (250mg QW, G2, cycle 1): 0 (0)
Dysgeusia, number of AEs (250mg QW, G2, cycle 1): 0 (0)
Fatigue, number of AEs (250mg QW, G2, cycle 1): 0 (0)
Nausea, number of AEs (250mg QW, G2, cycle 1): 0 (0)
Pruritus, number of AEs (250mg QW, G2, cycle 1): 0 (0)
Rash (all rash terms collated), number of AEs (250mg QW, G2, cycle 1): 1
Stomatitis, number of AEs (250mg QW, G2, cycle 1): 0 (0)
Vomiting, number of AEs (250mg QW, G2, cycle 1): 0 (0)
Anorexia, number of AEs (250mg QW, G3, all cycles): 0 (0)
Dermatitis acneiform, number of AEs (250mg QW, G3, all cycles): 0 (0)
Diarrhea, number of AEs (250mg QW, G3, all cycles): 0 (0)
Dry skin, number of AEs (250mg QW, G3, all cycles): 0 (0)
Dysgeusia, number of AEs (250mg QW, G3, all cycles): 0 (0)
Fatigue, number of AEs (250mg QW, G3, all cycles): 0 (0)
Nausea, number of AEs (250mg QW, G3, all cycles): 0 (0)
Pruritus, number of AEs (250mg QW, G3, all cycles): 0 (0)
Rash (all rash terms collated), number of AEs (250mg QW, G3, all cycles): 2^c (2)
Stomatitis, number of AEs (250mg QW, G3, all cycles): 0 (0)
Vomiting, number of AEs (250mg QW, G3, all cycles): 0 (0)
Anorexia, number of AEs (250mg QW, G3, cycle 1): 0 (0)
Dermatitis acneiform, number of AEs (250mg QW, G3, cycle 1): 0 (0)
Diarrhea, number of AEs (250mg QW, G3, cycle 1): 0 (0)
Dry skin, number of AEs (250mg QW, G3, cycle 1): 0 (0)
Dysgeusia, number of AEs (250mg QW, G3, cycle 1): 0 (0)
Fatigue, number of AEs (250mg QW, G3, cycle 1): 0 (0)
Nausea, number of AEs (250mg QW, G3, cycle 1): 0 (0)
Pruritus, number of AEs (250mg QW, G3, cycle 1): 0 (0)
Stomatitis, number of AEs (250mg QW, G3, cycle 1): 0 (0)
Vomiting, number of AEs (250mg QW, G3, cycle 1): 0 (0)
Rash (all rash terms collated), number of AEs (250mg QW, G3, cycle 1, dose-limiting toxicity): 2^c (2)
Anorexia, number of AEs (300mg QW, G1, all cycles): 0 (0)
Dermatitis acneiform, number of AEs (300mg QW, G1, all cycles): 0 (0)
Diarrhea, number of AEs (300mg QW, G1, all cycles): 0 (0)
Dry skin, number of AEs (300mg QW, G1, all cycles): 0 (0)
Dysgeusia, number of AEs (300mg QW, G1, all cycles): 1 (1)
Fatigue, number of AEs (300mg QW, G1, all cycles): 1 (1)
Nausea, number of AEs (300mg QW, G1, all cycles): 1 (1)
Pruritus, number of AEs (300mg QW, G1, all cycles): 0 (0)
Stomatitis, number of AEs (300mg QW, G1, all cycles): 0 (0)
Vomiting, number of AEs (300mg QW, G1, all cycles): 0 (0)
Anorexia, number of AEs (300mg QW, G1, cycle 1): 0 (0)
Dermatitis acneiform, number of AEs (300mg QW, G1, cycle 1): 0 (0)
Diarrhea, number of AEs (300mg QW, G1, cycle 1): 0 (0)
Dry skin, number of AEs (300mg QW, G1, cycle 1): 0 (0)
Dysgeusia, number of AEs (300mg QW, G1, cycle 1): 1 (1)
Fatigue, number of AEs (300mg QW, G1, cycle 1): 1 (1)
Nausea, number of AEs (300mg QW, G1, cycle 1): 1 (1)
Pruritus, number of AEs (300mg QW, G1, cycle 1): 0 (0)
Stomatitis, number of AEs (300mg QW, G1, cycle 1): 0 (0)
Vomiting, number of AEs (300mg QW, G1, cycle 1): 0 (0)
Anorexia, number of AEs (300mg QW, G2, all cycles): 0 (0)
Dermatitis acneiform, number of AEs (300mg QW, G2, all cycles): 0 (0)
Diarrhea, number of AEs (300mg QW, G2, all cycles): 0 (0)
Dry skin, number of AEs (300mg QW, G2, all cycles): 0 (0)
Dysgeusia, number of AEs (300mg QW, G2, all cycles): 0 (0)
Fatigue, number of AEs (300mg QW, G2, all cycles): 0 (0)
Nausea, number of AEs (300mg QW, G2, all cycles): 0 (0)
Pruritus, number of AEs (300mg QW, G2, all cycles): 0 (0)
Rash (all rash terms collated), number of AEs (300mg QW, G2, all cycles): 2 (2)
Stomatitis, number of AEs (300mg QW, G2, all cycles): 1 (1)
Vomiting, number of AEs (300mg QW, G2, all cycles): 0 (0)
Anorexia, number of AEs (300mg QW, G2, cycle 1): 0 (0)
Dermatitis acneiform, number of AEs (300mg QW, G2, cycle 1): 0 (0)
Diarrhea, number of AEs (300mg QW, G2, cycle 1): 0 (0)
Dry skin, number of AEs (300mg QW, G2, cycle 1): 0 (0)
Dysgeusia, number of AEs (300mg QW, G2, cycle 1): 0 (0)
Fatigue, number of AEs (300mg QW, G2, cycle 1): 0 (0)
Nausea, number of AEs (300mg QW, G2, cycle 1): 0 (0)
Pruritus, number of AEs (300mg QW, G2, cycle 1): 0 (0)
Rash (all rash terms collated), number of AEs (300mg QW, G2, cycle 1): 2 (2)
Stomatitis, number of AEs (300mg QW, G2, cycle 1): 1 (1)
Vomiting, number of AEs (300mg QW, G2, cycle 1): 0 (0)
Anorexia, number of AEs (300mg QW, G3, all cycles): 0 (0)
Dermatitis acneiform, number of AEs (300mg QW, G3, all cycles): 0 (0)
Diarrhea, number of AEs (300mg QW, G3, all cycles): 0 (0)
Dry skin, number of AEs (300mg QW, G3, all cycles): 0 (0)
Dysgeusia, number of AEs (300mg QW, G3, all cycles): 0 (0)
Fatigue, number of AEs (300mg QW, G3, all cycles): 0 (0)
Nausea, number of AEs (300mg QW, G3, all cycles): 0 (0)
Pruritus, number of AEs (300mg QW, G3, all cycles): 0 (0)
Rash (all rash terms collated), number of AEs (300mg QW, G3, all cycles): 3^c (3)
Stomatitis, number of AEs (300mg QW, G3, all cycles): 0 (0)
Vomiting, number of AEs (300mg QW, G3, all cycles): 0 (0)
Anorexia, number of AEs (300mg QW, G3, cycle 1): 0 (0)
Dermatitis acneiform, number of AEs (300mg QW, G3, cycle 1): 0 (0)
Diarrhea, number of AEs (300mg QW, G3, cycle 1): 0 (0)
Dry skin, number of AEs (300mg QW, G3, cycle 1): 0 (0)
Dysgeusia, number of AEs (300mg QW, G3, cycle 1): 0 (0)
Fatigue, number of AEs (300mg QW, G3, cycle 1): 0 (0)
Nausea, number of AEs (300mg QW, G3, cycle 1): 0 (0)
Pruritus, number of AEs (300mg QW, G3, cycle 1): 0 (0)
Stomatitis, number of AEs (300mg QW, G3, cycle 1): 0 (0)
Vomiting, number of AEs (300mg QW, G3, cycle 1): 0 (0)
Rash (all rash terms collated), number of AEs (300mg QW, G3, cycle 1, dose-limiting toxicity): 3^c (3)
drug-related headaches, patients (QW schedule, 4/33): 12.1%
drug-related increased alanine aminotransferase levels, patients (QW schedule, 4/33): 12.1%
drug-related pruritus, patients (QW schedule, 4/33): 12.1%
C-peptide level increase during first cycle (range) (QW schedule, 4 patients with increase): 65.7%-166.6
drug-related stomatitis, patients (QW schedule, 5/33): 15.2%
drug-related decreased appetite, patients (QW schedule, 7/33): 21.2%
time to full resolution of DLTs from onset (QW schedule, 7 of 10 patients with DLTs): 1 to 2 weeks
drug-related vomiting, patients (QW schedule, 8/33): 24.2%
drug-related diarrhea, patients (QW schedule, 9/33): 27.3%
drug-related nausea, patients (QW schedule, 9/33): 27.3%
drug-related rash, patients (QW schedule, 14/33): 42.4%
drug-related fatigue, patients (QW schedule, 15/33): 45.5%
elevated blood glucose levels, patients (QW schedule, 19/33): 57.6%
drug-related AEs, patients (QW schedule, 22/33): 66.7%
post-cycle 1 HbA1c values (QW schedule, all patients assessed): < 7%
G1 hyperglycemia, patients (QW schedule, following 1 cycle, 1/33): 3.0%
DLTs resolved with sequelae of dry skin (QW schedule, of 10 patients with DLTs): 3 patients
patients with increased C-peptide levels during first cycle (QW schedule, patients assessed): 4 of 6
patients who discontinued for drug-related AEs (QW schedule, G3 rash, G3 complete atrioventricular block, G1 rash (n=1 each)): Three
